In test [1] the target is T1, Angiotensin-converting enzyme (Rattus norvegicus, UniProt P47820).
T1 sequence (P47820 whole entry): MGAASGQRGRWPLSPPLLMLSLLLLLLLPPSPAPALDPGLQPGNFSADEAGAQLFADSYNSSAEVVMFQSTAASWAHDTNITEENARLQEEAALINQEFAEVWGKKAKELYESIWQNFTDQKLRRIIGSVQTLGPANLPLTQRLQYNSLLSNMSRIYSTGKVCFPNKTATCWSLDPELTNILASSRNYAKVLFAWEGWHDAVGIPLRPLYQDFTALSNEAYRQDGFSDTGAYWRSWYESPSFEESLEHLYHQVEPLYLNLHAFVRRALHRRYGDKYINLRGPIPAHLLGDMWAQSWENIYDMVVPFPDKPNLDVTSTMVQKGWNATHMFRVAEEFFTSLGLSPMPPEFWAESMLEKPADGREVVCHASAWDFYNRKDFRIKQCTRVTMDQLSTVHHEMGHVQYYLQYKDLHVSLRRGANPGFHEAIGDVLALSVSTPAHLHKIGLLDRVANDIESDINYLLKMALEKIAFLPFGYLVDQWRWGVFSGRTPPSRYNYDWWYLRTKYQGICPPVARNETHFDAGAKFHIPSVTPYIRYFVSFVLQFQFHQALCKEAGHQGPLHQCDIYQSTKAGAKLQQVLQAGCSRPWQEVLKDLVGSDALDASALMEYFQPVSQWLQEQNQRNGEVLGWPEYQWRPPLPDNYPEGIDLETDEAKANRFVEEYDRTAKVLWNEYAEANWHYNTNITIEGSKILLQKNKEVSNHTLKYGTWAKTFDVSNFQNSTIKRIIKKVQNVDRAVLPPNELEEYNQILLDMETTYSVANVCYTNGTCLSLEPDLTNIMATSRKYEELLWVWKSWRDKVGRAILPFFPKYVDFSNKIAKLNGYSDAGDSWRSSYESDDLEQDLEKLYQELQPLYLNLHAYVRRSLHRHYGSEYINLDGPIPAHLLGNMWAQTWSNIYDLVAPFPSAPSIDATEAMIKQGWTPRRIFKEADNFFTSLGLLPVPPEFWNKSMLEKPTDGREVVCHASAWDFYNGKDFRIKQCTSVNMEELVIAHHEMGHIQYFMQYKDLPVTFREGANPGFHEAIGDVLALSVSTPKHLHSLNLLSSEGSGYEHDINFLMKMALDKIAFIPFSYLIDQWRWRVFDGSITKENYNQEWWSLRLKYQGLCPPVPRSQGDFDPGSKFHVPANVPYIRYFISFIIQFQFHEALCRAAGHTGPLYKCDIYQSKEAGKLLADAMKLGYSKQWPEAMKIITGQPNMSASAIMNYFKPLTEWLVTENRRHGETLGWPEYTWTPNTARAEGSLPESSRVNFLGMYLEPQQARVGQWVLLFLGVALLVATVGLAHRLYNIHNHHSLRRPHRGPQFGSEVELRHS
The experiment in a line: In vitro inhibitory activity against angiotensin I converting enzyme of rats. As to conditions: read-out: I50.

For test [2], the system named is Rattus norvegicus. The experiment in a line: % Inhibition of angiotensin-I induced pressor response in normotensive rats after intravenous dosing of 0.015 umol/kg. The test is classed as functional. The essentials:
(§1)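 Male Sprague–Dawley rats (225–275 g) fitted with indwelling abdominal aorta and vena cava catheters, recovered at least 2 weeks, then tested conscious and unrestrained. Aortic pressure was recorded directly. Pressor responses to AI (310 ng/kg iv) and AII (100 ng/kg iv) were taken before dosing. Compound was given iv in water or 5% NaHCO3, and responses were followed up to 70 min. Maximum % inhibition is the mean of four animals per dose.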

For test [3], the system named is Rattus norvegicus. Briefly: % Inhibition of angiotensin-I induced pressor response in normotensive rats after intravenous dosing of 0.05 umol/kg. The class given is functional. The essentials:
as §1

Test [4] concerns Rattus norvegicus. The experiment in a line: % Inhibition of angiotensin-I induced pressor response in normotensive rats after intravenous dosing of 0.15 umol/kg. The class given is functional. The essentials:
(§2)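 Conscious, unrestrained male Sprague–Dawley rats (225–275 g) with indwelling aortic and vena caval catheters, allowed at least 2 weeks of recovery. Aortic pressure recorded directly. Baseline pressor responses to AI (310 ng/kg iv) and AII (100 ng/kg iv) were taken first. Compound was given iv in 0.1 mL water or 5% NaHCO3, and responses were followed for up to 70 min. Maximum % inhibition is the mean of four animals per dose.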

The subject of test [5] is Rattus norvegicus. The experiment in a line: % Inhibition of angiotensin-I induced pressor response in normotensive rats after peroral dosing of 0.5 umol/kg. As to conditions: po. The test is classed as functional. Put shortly:
(§3)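 Conscious, unrestrained catheterized male Sprague–Dawley rats (225–275 g) had direct aortic pressure recording. Baseline pressor responses were taken to AI (310 ng/kg iv) and AII (100 ng/kg iv). Compound was given orally in water, 5% NaHCO3 or 1% agar suspension. AI and AII responses were then tracked up to 280 min. Maximum % inhibition is the mean response of four animals per dose.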

Test [6] concerns Rattus norvegicus. The experiment in a line: % Inhibition of angiotensin-I induced pressor response in normotensive rats after peroral dosing of 1.5 umol/kg. The class given is functional. The settings on record: po. The essentials:
as §3

The subject of test [7] is Rattus norvegicus. Briefly: % Inhibition of angiotensin-I induced pressor response in normotensive rats after peroral dosing of 5 umol/kg. The class given is functional. As to conditions: po. Put shortly:
as §3

Test [8] has as its system Rattus norvegicus. Briefly: % Inhibition of angiotensin-I induced pressor response in normotensive rats after peroral dosing of 15 umol/kg. The settings on record: po. The class given is functional. Put shortly: as §3
In test [9] the target is T2, Angiotensin-converting enzyme (Rattus norvegicus) (UniProt P47820).
T2 sequence (whole entry): T1 sequence (P47820 whole entry)
The experiment in a line: In vitro inhibition of rat Angiotensin I converting enzyme.

Test [10] has as its system Rattus norvegicus. The experiment in a line: % Inhibition of angiotensin-I induced pressor response in normotensive rats after intravenous dosing of 0.5 umol/kg. The test is classed as functional. Put shortly:
as §2

Test [11] concerns Rattus norvegicus. The experiment in a line: % Inhibition of angiotensin-I induced pressor response in normotensive rats after peroral dosing of 50 umol/kg. The class given is functional. As to conditions: po. The essentials: as §3

Values joined by “and” are separate entries in the source; they are usually repeats but may differ in a detail not shown here. Equal values may be shown once.

With `C[C@H](CS)C(=O)N1C[C@@H](O)C[C@H]1C(=O)O`, the IC50 in test [1] is 8.6 nM.

For `C[C@H](CS)C(=O)N1CC(=O)C[C@H]1C(=O)O`, the IC50 in test [1] is 16 nM.

In the case of `C[C@H](N[C@@H](CCc1ccccc1)C(=O)O)C(=O)N1C[C@@H](Sc2ccccc2)C[C@H]1C(=O)O`, the IC50 in test [1] worked out at 2 nM. In the test with Rattus norvegicus [2], the inhibition in vivo at 0.015 µmol/kg stood at 20%. In addition, the inhibition in vivo at 0.05 µmol/kg in the test with Rattus norvegicus [3] stood at 43%. The inhibition in vivo at 0.15 µmol/kg with Rattus norvegicus [4] is 85%. For the same compound, the inhibition in vivo at 0.5 µmol/kg in the test with Rattus norvegicus [5] was determined as 23%. Besides, the inhibition in vivo at 1.5 µmol/kg in the test with Rattus norvegicus [6] was determined as 31%. For the same compound, the inhibition in vivo at 5 µmol/kg with Rattus norvegicus [7] amounted to 67%. For the same compound, the inhibition in vivo at 15 µmol/kg in the test with Rattus norvegicus [8] came to 78%.

Regarding `CO[C@H]1C[C@@H](C(=O)O)N(C(=O)CP(=O)(O)CCCCc2ccccc2)C1`, the T50 in test [9] is 60 nM. The same compound returned an inhibition in vivo at 0.05 µmol/kg with Rattus norvegicus [3] of 16%. The inhibition in vivo at 0.15 µmol/kg in the test with Rattus norvegicus [4] is 55%. In the test with Rattus norvegicus [10], this compound displayed an inhibition in vivo at 0.5 µmol/kg of 90%.

The compound `CCOC(=O)[C@H](CCc1ccccc1)N[C@@H](C)C(=O)N1CCC[C@H]1C(=O)O` registered an inhibition in vivo at 0.5 µmol/kg with Rattus norvegicus [5] of 50%. In addition, the inhibition in vivo at 1.5 µmol/kg in the test with Rattus norvegicus [6] was 84%. Besides, in the test on Rattus norvegicus [7], the inhibition in vivo at 5 µmol/kg was found to be 83%.

In the case of `C[C@H](CS)C(=O)N1C[C@@H](C2CCCCC2)C[C@H]1C(=O)O`, the IC50 in test [1] was 2 nM.

`C[C@H](CS)C(=O)N1C[C@@H]([S+]([O-])c2ccccc2)C[C@H]1C(=O)O` (stereo partly drawn): the IC50 in test [1] came out at 46 nM.

For `O=C(O)[C@@H]1C[C@@H](c2ccccc2)CN1C(=O)CP(=O)(O)CCCCc1ccccc1`, the T50 in test [9] was 120 nM. Besides, in the test with Rattus norvegicus [3], the inhibition in vivo at 0.05 µmol/kg was 17%. In the test on Rattus norvegicus [4], this compound returned an inhibition in vivo at 0.15 µmol/kg of 37%. Further, the inhibition in vivo at 0.5 µmol/kg in the test with Rattus norvegicus [10] was 76%.

Turning to `C[C@H](CS)C(=O)N1C[C@@H](S(=O)(=O)c2ccccc2)C[C@H]1C(=O)O`, in [1], the IC50 came to 28 nM.

`O=C(O)[C@@H]1C[C@H](Cc2ccccc2)CN1C(=O)CP(=O)(O)CCCCc1ccccc1`: the T50 in [9] is 10 nM.

As for `C[C@H](CS)C(=O)N1C[C@@H](c2ccccc2)C[C@H]1C(=O)O`, the IC50 in [1] is 30 nM.

Turning to `O=C(O)[C@@H]1CC2(CN1C(=O)CP(=O)(O)CCCCc1ccccc1)SCCS2`, the T50 in test [9] is 4 nM and 2 nM. This compound displayed an inhibition in vivo at 0.015 µmol/kg in the test with Rattus norvegicus [2] of 20%. This compound registered an inhibition in vivo at 0.05 µmol/kg in the test with Rattus norvegicus [3] of 47%. This compound also displayed an inhibition in vivo at 0.15 µmol/kg with Rattus norvegicus [4] of 80%. This compound yielded an inhibition in vivo at 0.5 µmol/kg with Rattus norvegicus [10] of 90%. Besides, the inhibition in vivo at 5 µmol/kg with Rattus norvegicus [7] was 28%. The inhibition in vivo at 50 µmol/kg in the test on Rattus norvegicus [11] was 94%. Further, the inhibition in vivo at 15 µmol/kg in the test on Rattus norvegicus [8] was 74%.

For the compound `C[C@H](N[C@@H](CCc1ccccc1)C(=O)O)C(=O)N1C[C@@H](c2ccccc2)C[C@H]1C(=O)O`, the IC50 in test [1] is 5 nM.

For the compound `C[C@H]1C[C@@H](C(=O)O)N(C(=O)[C@H](C)CS)C1`, the IC50 in test [1] stood at 2 nM.

For `COC1(OC)C[C@@H](C(=O)O)N(C(=O)[C@H](C)CS)C1`, the IC50 in test [1] was 7.2 nM.

In the case of `C[C@H](CS)C(=O)N1CC2(C[C@H]1C(=O)O)SCCS2`, the IC50 in [1] is 6.5 nM.

For `CS[C@@H]1C[C@@H](C(=O)O)N(C(=O)CP(=O)(O)CCCCc2ccccc2)C1`, the T50 in [9] was 29 nM. In the test with Rattus norvegicus [2], the inhibition in vivo at 0.015 µmol/kg amounted to 7%. The inhibition in vivo at 0.05 µmol/kg with Rattus norvegicus [3] is 44%. This compound also yielded an inhibition in vivo at 0.15 µmol/kg in the test on Rattus norvegicus [4] of 27%. The compound also had an inhibition in vivo at 0.5 µmol/kg in the test on Rattus norvegicus [10] of 79%.

The values above are taken from ChEMBL document CHEMBL1124128, “Angiotensin-converting enzyme inhibitors. Mercaptan, carboxyalkyl dipeptide, and phosphinic acid inhibitors incorporating 4-substituted prolines” (J Med Chem, 1988).
